# Data taken from ChEMBL document CHEMBL1147111, “In vitro and in vivo activities of synthetic trioxolanes against major human schistosome species” (Antimicrob Agents Chemother, 2007).
# Activity calls are given as the source filed them. The rule behind the calls is not given here.
# Tests used:
# Schistosoma mansoni [1] = test: Antischistosomal activity against NMRI mouse juvenile Schistosoma mansoni infection model assessed as reduction of total worm burden at 200 mg/kg, po after 28 days; assay type: functional; set-up: scale not given: the % may be the effect or the level left
# Method in brief: (§1)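 Juvenile-infection model: mice carrying Liberian-strain S. mansoni got one oral dose at day 21 postinfection, as a suspension in 7% Tween 80/3% ethanol. There were 3–5 per group, plus untreated controls. Necropsy by exsanguination followed 28 days after treatment. Liver and mesenteric-vein worms were collected, sexed and counted. Total and female burden reductions were calculated versus controls, with Kruskal-Wallis testing.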
# Schistosoma mansoni [2] = test: Antischistosomal activity against NMRI mouse juvenile Schistosoma mansoni infection model assessed as reduction of female worm burden at 200 mg/kg, po after 28 days; assay type: functional; set-up: scale not given: the % may be the effect or the level left; method in brief: as §1
# Schistosoma mansoni [3] = test: Antischistosomal activity against NMRI mouse juvenile Schistosoma mansoni infection model assessed as number of cured mouse at 200 mg/kg, po after 28 days; assay type: functional, organism-based; set-up: dose 200 mg/kg; method in brief: as §1
# Schistosoma mansoni [4] = test: Antischistosomal activity against Schistosoma mansoni assessed as worm death at 20 ug/ml after 24 hrs; assay type: functional, organism-based
# Method in brief: (§2)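 Adult S. mansoni (Liberian strain, 49-day-old) were held two males and two females per well, in duplicate, in Hanks' balanced salt solution with 20% calf serum, 300 IU/ml penicillin and 300 μg/ml streptomycin. Drug was given at 20 μg/ml final from a 1 mg/ml stock in 60% DMSO; solvent control was 1.2% DMSO. Incubation was at 37°C in 5% CO2. Worms were scored under a dissecting microscope at 24, 48 and 72 h for death, motor activity and tegument.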
# Schistosoma mansoni [5] = test: Antischistosomal activity against Schistosoma mansoni assessed as worm death at 20 ug/ml after 48 hrs; assay type: functional, organism-based; method in brief: as §2
# Schistosoma mansoni [6] = test: Antischistosomal activity against Schistosoma mansoni assessed as worm death at 20 ug/ml after 72 hrs; assay type: functional, organism-based; method in brief: as §2
# Schistosoma mansoni [7] = test: Reduction of motor activity of Schistosoma mansoni at 20 ug/ml after 24 hrs; assay type: functional, organism-based; method in brief: as §2
# Schistosoma mansoni [8] = test: Reduction of motor activity of Schistosoma mansoni at 20 ug/ml after 48 hrs; assay type: functional, organism-based; method in brief: as §2
# Schistosoma mansoni [9] = test: Reduction of motor activity of Schistosoma mansoni at 20 ug/ml after 72 hrs; assay type: functional, organism-based; method in brief: as §2
# Schistosoma mansoni [10] = test: Tegumental alteration in Schistosoma mansoni at 20 ug/ml after 24 hrs; assay type: functional, organism-based; method in brief: as §2
# Schistosoma mansoni [11] = test: Tegumental alteration in Schistosoma mansoni at 20 ug/ml after 48 hrs; assay type: functional, organism-based; method in brief: as §2
# Schistosoma mansoni [12] = test: Tegumental alteration in Schistosoma mansoni at 20 ug/ml after 72 hrs; assay type: functional, organism-based; method in brief: as §2
# Schistosoma mansoni [13] = test: Antischistosomal activity against NMRI mouse adult Schistosoma mansoni infection model assessed as reduction of total worm burden at 400 mg/kg, po after 28 days; assay type: functional; set-up: scale not given: the % may be the effect or the level left
# Method in brief: (§3)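 Mice with a Liberian-strain S. mansoni infection were dosed at 49 days postinfection with a single oral dose of compound suspended in 7% Tween 80/3% ethanol. Groups held 3–5 animals, with untreated controls. At 28 days posttreatment, animals were killed by bleeding. Worms in liver and mesenteric veins were removed, sexed and counted. Reductions were calculated against controls and tested by Kruskal-Wallis.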
# Schistosoma mansoni [14] = test: Antischistosomal activity against NMRI mouse adult Schistosoma mansoni infection model assessed as reduction of female worm burden at 400 mg/kg, po after 28 days; assay type: functional; set-up: scale not given: the % may be the effect or the level left; method in brief: as §3
# Schistosoma mansoni [15] = test: Antischistosomal activity against Syrian golden hamster juvenile Schistosoma mansoni infection model assessed as reduction of total worm burden at 50 mg/kg, po after 28 days; assay type: functional; set-up: scale not given: the % may be the effect or the level left
# Method in brief: (§4)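 Hamsters infected with Liberian-strain S. mansoni were treated once orally at 21 days (juvenile lines) or 49 days (adult lines) postinfection. Doses were 50, 100 or 200 mg/kg, in 7% Tween 80/3% ethanol suspension. Groups had 3–4 animals, with untreated controls. After 28 days, animals were bled out. Worms from liver and mesenteric veins were sexed and counted, and cures and burden reductions versus controls were recorded (Kruskal-Wallis).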
# Schistosoma mansoni [16] = test: Antischistosomal activity against Syrian golden hamster juvenile Schistosoma mansoni infection model assessed as reduction of female worm burden at 50 mg/kg, po after 28 days; assay type: functional; set-up: scale not given: the % may be the effect or the level left; method in brief: as §4
# Schistosoma mansoni [17] = test: Antischistosomal activity against Syrian golden hamster juvenile Schistosoma mansoni infection model assessed as reduction of total worm burden at 100 mg/kg, po after 28 days; assay type: functional; set-up: scale not given: the % may be the effect or the level left; method in brief: as §4
# Schistosoma mansoni [18] = test: Antischistosomal activity against Syrian golden hamster juvenile Schistosoma mansoni infection model assessed as reduction of female worm burden at 100 mg/kg, po after 28 days; assay type: functional; set-up: scale not given: the % may be the effect or the level left; method in brief: as §4
# Schistosoma mansoni [19] = test: Antischistosomal activity against Syrian golden hamster juvenile Schistosoma mansoni infection model assessed as reduction of total worm burden at 200 mg/kg, po after 28 days; assay type: functional; set-up: scale not given: the % may be the effect or the level left; method in brief: as §4
# Schistosoma mansoni [20] = test: Antischistosomal activity against Syrian golden hamster juvenile Schistosoma mansoni infection model assessed as reduction of female worm burden at 200 mg/kg, po after 28 days; assay type: functional; set-up: scale not given: the % may be the effect or the level left; method in brief: as §4
# Schistosoma mansoni [21] = test: Antischistosomal activity against Syrian golden hamster adult Schistosoma mansoni infection model assessed as reduction of total worm burden at 50 mg/kg, po after 28 days; assay type: functional; set-up: scale not given: the % may be the effect or the level left; method in brief: as §4
# Schistosoma mansoni [22] = test: Antischistosomal activity against Syrian golden hamster adult Schistosoma mansoni infection model assessed as reduction of female worm burden at 50 mg/kg, po after 28 days; assay type: functional; set-up: scale not given: the % may be the effect or the level left; method in brief: as §4
# Schistosoma mansoni [23] = test: Antischistosomal activity against Syrian golden hamster adult Schistosoma mansoni infection model assessed as reduction of total worm burden at 100 mg/kg, po after 28 days; assay type: functional; set-up: scale not given: the % may be the effect or the level left; method in brief: as §4
# Schistosoma mansoni [24] = test: Antischistosomal activity against Syrian golden hamster adult Schistosoma mansoni infection model assessed as reduction of female worm burden at 100 mg/kg, po after 28 days; assay type: functional; set-up: scale not given: the % may be the effect or the level left; method in brief: as §4
# Schistosoma mansoni [25] = test: Antischistosomal activity against Syrian golden hamster adult Schistosoma mansoni infection model assessed as reduction of total worm burden at 200 mg/kg, po after 28 days; assay type: functional; set-up: scale not given: the % may be the effect or the level left; method in brief: as §4
# Schistosoma mansoni [26] = test: Antischistosomal activity against Syrian golden hamster adult Schistosoma mansoni infection model assessed as reduction of female worm burden at 200 mg/kg, po after 28 days; assay type: functional; set-up: scale not given: the % may be the effect or the level left; method in brief: as §4
# Schistosoma japonicum [27] = test: Antischistosomal activity against Syrian golden hamster adult Schistosoma japonicum infection model assessed as reduction of total worm burden at 200 mg/kg, po; assay type: functional; set-up: scale not given: the % may be the effect or the level left
# Method in brief: (§5)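 Hamsters received 100 S. japonicum (Anhui strain) cercariae through shaved abdominal skin. At 35 days postinfection, they were given a single 200 mg/kg oral dose in Tween 80/ethanol suspension, with untreated controls. Animals were killed by bleeding, and worms were recovered by perfusion of hepatic and portomesenteric veins. Worms were sexed and counted, and reductions were computed against controls (Kruskal-Wallis).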
# Schistosoma japonicum [28] = test: Antischistosomal activity against Syrian golden hamster adult Schistosoma japonicum infection model assessed as reduction of female worm burden at 200 mg/kg, po; assay type: functional; set-up: scale not given: the % may be the effect or the level left; method in brief: as §5
# Schistosoma japonicum [29] = test: Antischistosomal activity against New Zealand rabbit adult Schistosoma japonicum infection model assessed as reduction of total worm burden at 15 mg/kg, po; assay type: functional; set-up: scale not given: the % may be the effect or the level left
# Method in brief: (§6)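 Rabbits were infected percutaneously with 200 S. japonicum (Anhui strain) cercariae via shaved abdominal skin. A single 15 mg/kg oral dose in Tween 80/ethanol suspension was given 35 days postinfection, with untreated controls. After sacrifice by blood letting, worms were perfused from hepatic and portomesenteric veins, sexed and counted. Cures and burden reductions were determined versus controls (Kruskal-Wallis).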
# Schistosoma japonicum [30] = test: Antischistosomal activity against New Zealand rabbit adult Schistosoma japonicum infection model assessed as reduction of female worm burden at 15 mg/kg, po; assay type: functional; set-up: scale not given: the % may be the effect or the level left; method in brief: as §6
# Schistosoma mansoni [31] = test: Antischistosomal activity against NMRI mouse adult Schistosoma mansoni infection model assessed as number of cured mouse at 400 mg/kg, po after 28 days; assay type: functional, organism-based; set-up: dose 400 mg/kg; method in brief: as §3
# Schistosoma mansoni [32] = test: Antischistosomal activity against Syrian golden hamster juvenile Schistosoma mansoni infection model assessed as number of cured mouse at 50 mg/kg, po after 28 days; assay type: functional, organism-based; set-up: dose 50 mg/kg; method in brief: as §4
# Schistosoma mansoni [33] = test: Antischistosomal activity against Syrian golden hamster juvenile Schistosoma mansoni infection model assessed as number of cured mouse at 100 mg/kg, po after 28 days; assay type: functional, organism-based; set-up: dose 100 mg/kg; method in brief: as §4
# Schistosoma mansoni [34] = test: Antischistosomal activity against Syrian golden hamster juvenile Schistosoma mansoni infection model assessed as number of cured mouse at 200 mg/kg, po after 28 days; assay type: functional, organism-based; set-up: dose 200 mg/kg; method in brief: as §4
# Schistosoma mansoni [35] = test: Antischistosomal activity against Syrian golden hamster adult Schistosoma mansoni infection model assessed as number of cured mouse at 50 mg/kg, po after 28 days; assay type: functional, organism-based; set-up: dose 50 mg/kg; method in brief: as §4
# Schistosoma mansoni [36] = test: Antischistosomal activity against Syrian golden hamster adult Schistosoma mansoni infection model assessed as number of cured mouse at 100 mg/kg, po after 28 days; assay type: functional, organism-based; set-up: dose 100 mg/kg; method in brief: as §4
# Schistosoma mansoni [37] = test: Antischistosomal activity against Syrian golden hamster adult Schistosoma mansoni infection model assessed as number of cured mouse at 200 mg/kg, po after 28 days; assay type: functional, organism-based; set-up: dose 200 mg/kg; method in brief: as §4
# Schistosoma japonicum [38] = test: Antischistosomal activity against New Zealand rabbit adult Schistosoma japonicum infection model assessed as number of […] mg/kg, po; assay type: functional, organism-based; set-up: dose 15 mg/kg; method in brief: as §6
smiles,measurement,setting,value
C1CCC2(CC1)OCC1(O2)C2CC3CC(C2)CC1C3 (configuration not stated),Activity,Schistosoma mansoni [1],2%
same,Activity,Schistosoma mansoni [2],4.8%
same,Activity,Schistosoma mansoni [3],inactive
C1CCC2(CC1)OOC1(CCCCC1)O2,Activity,Schistosoma mansoni [1],22.9%
same,Activity,Schistosoma mansoni [2],26.4%
same,Activity,Schistosoma mansoni [3],inactive
C1CCC2(CC1)COC1(CCCCC1)OO2,Activity,Schistosoma mansoni [1],0%
same,Activity,Schistosoma mansoni [2],0%
same,Activity,Schistosoma mansoni [3],inactive
O=C(O)C[C@H]1CC[C@]2(CC1)OO[C@]1(O2)C2CC3CC(C2)CC1C3,Activity,Schistosoma mansoni [4],inactive
same,Activity,Schistosoma mansoni [5],inactive
same,Activity,Schistosoma mansoni [6],inactive
same,Activity,Schistosoma mansoni [7],inactive
same,Activity,Schistosoma mansoni [8],inactive
same,Activity,Schistosoma mansoni [9],inactive
same,Activity,Schistosoma mansoni [10],inactive
same,Activity,Schistosoma mansoni [11],inactive
same,Activity,Schistosoma mansoni [12],inactive
same,Activity,Schistosoma mansoni [1],82%
same,Activity,Schistosoma mansoni [2],87.3%
same,Activity,Schistosoma mansoni [13],0%
same,Activity,Schistosoma mansoni [14],0%
same,Activity,Schistosoma mansoni [15],73.4%
same,Activity,Schistosoma mansoni [16],67%
same,Activity,Schistosoma mansoni [17],83%
same,Activity,Schistosoma mansoni [18],78.3%
same,Activity,Schistosoma mansoni [19],80.2%
same,Activity,Schistosoma mansoni [20],75.1%
same,Activity,Schistosoma mansoni [21],46.1%
same,Activity,Schistosoma mansoni [22],38.9%
same,Activity,Schistosoma mansoni [23],69.2%
same,Activity,Schistosoma mansoni [24],79.6%
same,Activity,Schistosoma mansoni [25],85%
same,Activity,Schistosoma mansoni [26],93.2%
same,Activity,Schistosoma japonicum [27],94.2%
same,Activity,Schistosoma japonicum [28],100%
same,Activity,Schistosoma japonicum [29],40.7%
same,Activity,Schistosoma japonicum [30],42.3%
same,Activity,Schistosoma mansoni [31],inactive
same,Activity,Schistosoma mansoni [3],inactive
same,Activity,Schistosoma mansoni [32],inactive
same,Activity,Schistosoma mansoni [33],inactive
same,Activity,Schistosoma mansoni [34],inactive
same,Activity,Schistosoma mansoni [35],inactive
same,Activity,Schistosoma mansoni [36],inactive
same,Activity,Schistosoma mansoni [37],inactive
same,Activity,Schistosoma japonicum [38],inactive
